Test results taken from paper PMC12254776 (Acta Pharmaceutica Sinica. B, 2025).

How the values were obtained:
[1] = tested on: testosterone; experiment: Serum testosterone; type: in vivo, mouse; settings: 4 mg/kg CTX equivalent and/or 7.5 mg/kg GSP equivalent, three injections
[2] = tested on: RM-1 cells; experiment: Mitochondrial membrane potential assay; type: cell-based, mouse; settings: green = low potential
Outline: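 Cells were stained with JC-1 working solution at 37 ℃ for 20 min, washed twice in cold JC-1 buffer and imaged by confocal microscopy (red aggregates, green monomers). Depolarization was quantified in ImageJ. For flow cytometry, cells seeded at 5 × 10⁴/well were trypsinised before staining. Untreated cells were the control.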

[3] = tested on: RM-1 cells; experiment: Live/dead cell co-staining; type: cell-based, mouse; settings: 100 nmol/L CTX equivalent and/or 300 nmol/L GSP equivalent, 24 h
Outline: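 RM-1 cells were seeded on coverslips at 5 × 10⁴ cells/well and grown for 12 h. […] Cells were stained with Calcein-AM (live) and PI (dead) for 30 min and imaged by confocal microscopy. Untreated cells were the control.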

[4] = tested on: L02 cells; experiment: MTT cytotoxicity assay against L02 cells; type: cell-based, human
Outline: (§1)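 Cells were seeded at 2 × 10³ per well and grown for 12 h at 37 ℃, 5% CO₂. RM-1, 4T1 and L02 were kept in RPMI 1640 with 10% FBS; 3T3 in DMEM/F-12 with 10% FBS. […] MTT (5 mg/mL stock) was added for 4 h, formazan was dissolved in DMSO, and absorbance was read at 492 nm.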

[5] = tested on: RM-1 cells; experiment: MTT cytotoxicity assay against RM-1 cells; type: cell-based, mouse; settings: for effect of GSP on the sensitivity of cells to the drug: GSP at an ineffective concentration of 0.5 μmol/L
Outline: as §1

[6] = tested on: 3T3 cells; experiment: MTT cytotoxicity assay against 3T3 cells; type: cell-based, mouse
Outline: as §1

[7] = tested on: RM-1 prostate tumor; experiment: In vivo antitumor efficacy, RM-1 prostate tumor-bearing C57BL/6 mice; set-up: species or system mouse; settings: 4 mg/kg CTX equivalent and/or 7.5 mg/kg GSP equivalent, i.v., every three days, three injections
[8] = tested on: RM-1 prostate tumor; experiment: GSP-rendered ultra-low-dose chemotherapeutic window in vivo; set-up: species or system mouse; settings: five injections
Outline: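 Male C57BL/6 mice were given 5 × 10⁶ RM-1 cells in 100 μL PBS subcutaneously in the right rear flank. […] Dosing was i.v. every other day, five injections. Tumor volume and body weight were recorded daily. Blood was taken one day after the last dose; organs were taken for H&E.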

[9] = tested on: Bcl-2; experiment: Western blotting of Bcl-2 in RM-1 cells; type: cell-based, mouse; settings: 10 nmol/L CTX equivalent and/or 30 nmol/L GSP equivalent, 40 h
[10] = tested on: 4T1 cells; experiment: MTT cytotoxicity assay against 4T1 cells; type: cell-based, mouse; settings: 48 h
Outline: as §1

[11] = 14.9 mg/kg GSP equivalent, i.v.

SMILES: CO[C@H]1C(=O)[C@]2(C)[C@@H](OC)C[C@H]3OC[C@@]3(OC(C)=O)[C@H]2[C@H](OC(=O)c2ccccc2)[C@]2(O)C[C@H](OC(=O)[C@H](O)[C@@H](NC(=O)OC(C)(C)C)c3ccccc3)C(C)=C1C2(C)C [CTX, Cabazitaxel]
- serum testosterone [1]: no change in serum testosterone
- mitochondrial membrane potential change (JC-1 fluorescence, in words) [2]: green fluorescence signals were significantly enhanced
- cell death in live/dead staining [3]: only a small portion of cells
- effect of GSP on the cytotoxicity of the drug ([4]; 500 nmol/L GSP): little effect
- reduction in IC50 values in the presence of GSP ([5]; 0.5 μmol/L GSP): ≥ 100 fold
- effect of GSP on the sensitivity of cells to the drug [5]: dramatically augmented
- effect of GSP on the cytotoxicity of the drug ([6]; 500 nmol/L GSP): little effect
- antitumor activity (tumor growth) [7]: moderate antitumor activity
- body weight ([8]; CTX dose gradient 1–8 mg/kg): dramatic weight loss
- hepatorenal function indicators and whole blood indexes ([8]; CTX dose gradient 1–8 mg/kg): abnormalities in hepatorenal function indicators and pancytopenia
- toxicity (weight loss, death) ([8]; high doses 4, 6 and 8 mg/kg CTX equivalent, i.v.): serious toxic side effects
- anti-tumor effects ([8]; low doses 1 and 2 mg/kg CTX equivalent, i.v.): negligible anti-tumor effects

SMILES: N.N.[Cl][Pt][Cl] [DDP, cisplatin]
- effect of GSP on the sensitivity of cells to the drug [5]: dramatically augmented

SMILES: COc1cccc2c1C(=O)c1c(O)c3c(c(O)c1C2=O)C[C@@](O)(C(=O)CO)C[C@@H]3O[C@H]1C[C@H](N)[C@H](O)[C@H](C)O1 [DOX, doxorubicin]
- effect of GSP on the sensitivity of cells to the drug [5]: dramatically augmented

SMILES: CC(=O)O[C@@]12CO[C@@H]1C[C@H](O)[C@@]1(C)C(=O)[C@H](O)C3=C(C)[C@@H](OC(=O)[C@H](O)[C@@H](NC(=O)OC(C)(C)C)c4ccccc4)C[C@@](O)([C@@H](OC(=O)c4ccccc4)[C@H]21)C3(C)C [DTX, docetaxel]
- effect of GSP on the sensitivity of cells to the drug [5]: dramatically augmented

SMILES: Nc1ccn([C@@H]2O[C@H](CO)[C@@H](O)C2(F)F)c(=O)n1 [GEM, gemcitabine]
- effect of GSP on the sensitivity of cells to the drug [5]: dramatically augmented

SMILES: Cc1cc2c(C(C)C)c(O)c(O)c(C=O)c2c(O)c1-c1c(C)cc2c(C(C)C)c(O)c(O)c(C=O)c2c1O [GSP, Gossypol]
- mitochondrial membrane potential change (JC-1 fluorescence, in words) [2]: negligible impact
- cell death in live/dead staining [3]: only a small portion of cells
- cytotoxicity (in words) ([4]; MTT, 48 h): almost no cytotoxicity
- expression of Bcl-2 protein [9]: significantly down-regulated the expression of Bcl-2
- cytotoxicity (in words) ([5]; MTT, 48 h): almost no cytotoxicity
- cytotoxicity (in words) [10]: almost no cytotoxicity
- cytotoxicity (in words) ([6]; MTT, 48 h): almost no cytotoxicity
- antitumor activity (tumor growth) [7]: moderate antitumor activity
- antitumor effects [8, 11]: moderate antitumor effects
- body weight of tumor-bearing mice [8, 11]: decreased significantly
- liver tissue sections (H&E) [8, 11]: some degree of liver injury

SMILES: O=C1[O][Pt]2([NH][C@@H]3CCCC[C@H]3[NH]2)[O]C1=O [OXP, oxaliplatin]
- effect of GSP on the sensitivity of cells to the drug [5]: dramatically augmented
